≈ marks a conversion by molar mass, not a printed value.
Experiments:
[1] = Tested for aqueous solubility; conditions: aqueous medium
Enterococcus faecalis = experiment: In vitro minimum inhibitory concentration (MIC) against Enterococcus faecalis A 9808 at 37 degrees C for 18 h.; format: functional
In short: (§1)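 Two-fold serial broth dilution in nutrient broth. Inoculum adjusted to 10^6 cfu/mL. Compounds tested from 0.0005 to 250 µg/mL.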

Escherichia coli [2] = experiment: In vitro minimum inhibitory concentration (MIC) against Escherichia coli A 15119 at 37 degrees C for 18 h.; format: functional; in short: as §1
Enterococcus faecium = experiment: In vitro minimum inhibitory concentration (MIC) against Enterococcus faecium A 24885 at 37 degrees C for 18 h.; format: functional; in short: as §1
Klebsiella pneumoniae [3] = experiment: Efficacy on systematic infections against Klebsiella pneumoniae A 9664 after oral administration in mice; format: functional; conditions: read-out: PD50
In short: (§2)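 Mice given compound orally after lethal systemic infection. Read-out is the oral dose protecting 50% of mice from death (PD50), reported in mg/kg.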

Klebsiella pneumoniae [4] = experiment: In vitro minimum inhibitory concentration (MIC) against Klebsiella pneumoniae A 9664 at 37 degrees C for 18 h.; format: functional; in short: as §1
Morganella morganii = experiment: In vitro minimum inhibitory concentration (MIC) against Morganella morganii A 15153 at 37 degrees C for 18 h.; format: functional; in short: as §1
Pseudomonas aeruginosa [5] = experiment: In vitro minimum inhibitory concentration (MIC) against Pseudomonas aeruginosa A 9843 at 37 degrees C for 18 h; format: functional; in short: as §1
Pseudomonas aeruginosa [6] = experiment: Efficacy on systematic infections against Pseudomonas aeruginosa A 9843 after oral administration in mice; format: functional; conditions: read-out: PD50; in short: as §2
Staphylococcus aureus [7] = experiment: Efficacy on systematic infections against Staphylococcus aureus A 9537 after oral administration in mice; format: functional; conditions: read-out: PD50; in short: as §2
Staphylococcus aureus [8] = experiment: In vitro minimum inhibitory concentration (MIC) against Staphylococcus aureus Smith A 9537 at 37 degrees C for 18 hr; format: functional; in short: as §1
Serratia marcescens = experiment: In vitro minimum inhibitory concentration (MIC) against Serratia marcescens A 20019 at 37 degrees C for 18 hr; format: functional; in short: as §1
Enterobacter cloacae = experiment: In vitro minimum inhibitory concentration (MIC) against Enterobacter cloacae A 9656 at 37 degrees C for 18 h.; format: functional
Escherichia coli [9] = experiment: Efficacy on systematic infections against Escherichia coli A 15119 after oral administration in mice; format: functional; conditions: read-out: PD50; in short: as §2
Pseudomonas aeruginosa [10] = experiment: In vitro minimum inhibitory concentration (MIC) against Pseudomonas aeruginosa A 9843 at 37 degree C for 18 h; format: functional; in short: as §1

SMILES	solubility [1]	MIC (Enterococcus faecalis)	MIC (Escherichia coli [2])	MIC (Enterococcus faecium)	ED50 (Klebsiella pneumoniae [3])	MIC (Klebsiella pneumoniae [4])	MIC (Morganella morganii)	MIC (Pseudomonas aeruginosa [5])	ED50 (Pseudomonas aeruginosa [6])	ED50 (Staphylococcus aureus [7])	MIC (Staphylococcus aureus [8])	MIC (Serratia marcescens)	MIC (Enterobacter cloacae)	ED50 (Escherichia coli [9])	MIC (Pseudomonas aeruginosa [10])
CC1CN(c2cc3c(cc2F)c(=O)c(C(=O)O)cn3C(C)(C)C)CCN1 (centres undefined)	1560 µg/mL (≈ 4320 µM)	1 µg/mL (≈ 2.77 µM)	0.008 µg/mL (≈ 0.0221 µM)	4 µg/mL (≈ 11.1 µM)	5.4 mg/kg	0.015 µg/mL (≈ 0.0415 µM)	0.5 µg/mL (≈ 1.38 µM)	1 µg/mL (≈ 2.77 µM)	25 mg/kg	5.4 mg/kg	0.06 µg/mL (≈ 0.166 µM)	0.5 µg/mL (≈ 1.38 µM)	0.03 µg/mL (≈ 0.083 µM)	–	–
CC(C)(C)n1cc(C(=O)O)c(=O)c2cc(F)c(N3C[C@@H]4C[C@H]3CN4)nc21	–	1 µg/mL (≈ 2.77 µM)	0.13 µg/mL (≈ 0.361 µM)	4 µg/mL (≈ 11.1 µM)	10.8 mg/kg	0.13 µg/mL (≈ 0.361 µM)	0.13 µg/mL (≈ 0.361 µM)	–	14 mg/kg	0.5 mg/kg	0.13 µg/mL (≈ 0.361 µM)	2 µg/mL (≈ 5.55 µM)	0.25 µg/mL (≈ 0.694 µM)	4 mg/kg	0.5 µg/mL (≈ 1.39 µM)
CNC1CCN(c2nc3c(cc2F)c(=O)c(C(=O)O)cn3C(C)(C)C)C1 (centres undefined)	–	0.5 µg/mL (≈ 1.38 µM)	0.06 µg/mL (≈ 0.166 µM)	8 µg/mL (≈ 22.1 µM)	–	0.13 µg/mL (≈ 0.359 µM)	0.5 µg/mL (≈ 1.38 µM)	–	–	–	0.06 µg/mL (≈ 0.166 µM)	1 µg/mL (≈ 2.76 µM)	0.06 µg/mL (≈ 0.166 µM)	–	2 µg/mL (≈ 5.52 µM)
CN1CCN(c2nc3c(cc2F)c(=O)c(C(=O)O)cn3C(C)(C)C)CC1	–	2 µg/mL (≈ 5.52 µM)	0.06 µg/mL (≈ 0.166 µM)	0.5 µg/mL (≈ 1.38 µM)	–	0.06 µg/mL (≈ 0.166 µM)	0.5 µg/mL (≈ 1.38 µM)	1 µg/mL (≈ 2.76 µM)	–	–	0.06 µg/mL (≈ 0.166 µM)	0.25 µg/mL (≈ 0.69 µM)	0.06 µg/mL (≈ 0.166 µM)	–	–
CC(C)(C)n1cc(C(=O)O)c(=O)c2cc(F)c(N3C[C@@H](N)[C@H](F)C3)nc21.CS(=O)(=O)O	–	0.25 µg/mL	0.5 µg/mL	2 µg/mL	–	0.5 µg/mL	0.5 µg/mL	–	–	–	0.003 µg/mL	0.5 µg/mL	0.5 µg/mL	–	2 µg/mL
CC(C)(C)n1cc(C(=O)O)c(=O)c2cc(F)c(N3CC4CCC3CN4)cc21 (centres undefined)	–	1 µg/mL (≈ 2.68 µM)	0.5 µg/mL (≈ 1.34 µM)	4 µg/mL (≈ 10.7 µM)	–	0.25 µg/mL (≈ 0.669 µM)	1 µg/mL (≈ 2.68 µM)	–	–	–	0.13 µg/mL (≈ 0.348 µM)	2 µg/mL (≈ 5.36 µM)	0.25 µg/mL (≈ 0.669 µM)	–	2 µg/mL (≈ 5.36 µM)
CN1C2CCC1CN(c1nc3c(cc1F)c(=O)c(C(=O)O)cn3C(C)(C)C)C2.CS(=O)(=O)O	–	2 µg/mL	0.5 µg/mL	16 µg/mL	–	0.1 µg/mL	2 µg/mL	–	–	–	0.25 µg/mL	2 µg/mL	0.25 µg/mL	–	4 µg/mL
CC(C)(C)n1cc(C(=O)O)c(=O)c2cc(F)c(N3C[C@@H]4C[C@H]3CN4)cc21	–	4 µg/mL (≈ 11.1 µM)	2 µg/mL (≈ 5.56 µM)	16 µg/mL (≈ 44.5 µM)	–	0.5 µg/mL (≈ 1.39 µM)	1 µg/mL (≈ 2.78 µM)	–	23 mg/kg	10 mg/kg	0.25 µg/mL (≈ 0.696 µM)	2 µg/mL (≈ 5.56 µM)	0.5 µg/mL (≈ 1.39 µM)	–	1 µg/mL (≈ 2.78 µM)
CC(C)(C)n1cc(C(=O)O)c(=O)c2cc(F)c(N3CC4CCC(C3)N4)nc21.CS(=O)(=O)O	–	1 µg/mL	0.13 µg/mL	4 µg/mL	–	0.13 µg/mL	0.5 µg/mL	–	–	–	0.06 µg/mL	1 µg/mL	0.25 µg/mL	–	4 µg/mL
CC(C)(C)n1cc(C(=O)O)c(=O)c2cc(F)c(N3CC4CCC3CN4)nc21 (centres undefined)	–	0.5 µg/mL (≈ 1.34 µM)	0.13 µg/mL (≈ 0.347 µM)	2 µg/mL (≈ 5.34 µM)	–	0.13 µg/mL (≈ 0.347 µM)	1 µg/mL (≈ 2.67 µM)	–	–	–	0.03 µg/mL (≈ 0.0801 µM)	1 µg/mL (≈ 2.67 µM)	0.06 µg/mL (≈ 0.16 µM)	–	1 µg/mL (≈ 2.67 µM)
CC(C)(C)n1cc(C(=O)O)c(=O)c2cc(F)c(N3CCNC(CF)C3)cc21 (centres undefined)	–	2 µg/mL (≈ 5.27 µM)	0.25 µg/mL (≈ 0.659 µM)	8 µg/mL (≈ 21.1 µM)	–	0.13 µg/mL (≈ 0.343 µM)	0.5 µg/mL (≈ 1.32 µM)	–	–	–	0.13 µg/mL (≈ 0.343 µM)	1 µg/mL (≈ 2.64 µM)	0.13 µg/mL (≈ 0.343 µM)	–	4 µg/mL (≈ 10.5 µM)
CC(C)(C)n1cc(C(=O)O)c(=O)c2cc(F)c(N3C[C@@H](CN)[C@H](F)C3)nc21.CS(=O)(=O)O	–	0.03 µg/mL	0.06 µg/mL	0.25 µg/mL	–	0.13 µg/mL	0.5 µg/mL	–	18 mg/kg	0.8 mg/kg	0.004 µg/mL	1 µg/mL	0.06 µg/mL	–	0.5 µg/mL
CC(C)(C)n1cc(C(=O)O)c(=O)c2cc(F)c(N3C4CCC3CNC4)nc21.CS(=O)(=O)O	–	0.5 µg/mL	0.06 µg/mL	4 µg/mL	–	0.13 µg/mL	0.5 µg/mL	–	–	–	0.06 µg/mL	0.5 µg/mL	0.25 µg/mL	–	2 µg/mL

From ChEMBL document CHEMBL1124759, “Fluoronaphthyridines and quinolones as antibacterial agents. 2. Synthesis and structure-activity relationships of new 1-tert-butyl 7-substituted derivatives” (J Med Chem, 1990)
